Only some compounds are listed: those with a hit (about 1.7% of all), similar ones and a draw of the others.
HNF4A DNA FP: change in binding of human HNF4A to DNA, primary screen, biochemical, fluorescence polarization, FITC-DNA | Hepatocyte nuclear factor 4-alpha (Homo sapiens), P41235 | 1 h | activity change, % at 10 µM | hit rate 0.3% among 360,000 | AID 1224865, 2016; in the data active means activity change above about 30%, passing the limit was not always enough
TPT1 inh: Candida albicans TPT1 enzyme inhibitors, primary screen, biochemical, fluorescence polarization. tRNA 2'-phosphotransferase TPT1 (Candida albicans SC5314). recombinant caTPT1, FP RNA substrate dephosphorylation. hit rate 0.81% among 300,000. inhibition, % at 5 µM;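 active means inhibition above the mean of all tested compounds plus 3 SD, set per screening campaign, cut at about 24% in these data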;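 further: plate controls were DMSO alone for no effect and ferristatin control at 100 nM for full effect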
Rev-erbA mod: modulators of Rev-erb alpha DNA binding, primary screen, biochemical, FITC-DNA, fluorescence polarization, uHTS | Nuclear receptor subfamily 1 group D member 1 (Homo sapiens), P20393 | activity, % at 10 µM | hit rate 0.79% among 370,000 | Rev-erbα–FITC-DNA binding, 90 min;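 active means activity above about 14%, limit read from the data; passing the limit was not always enough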;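 further: 0% = DMSO wells with 35 nM protein and 100% = DMSO wells with 750 nM protein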
CSN deneddyl inh: inhibitors of CSN-mediated cullin deneddylation, primary screen, biochemical, fluorescence polarization, uHTS | COP9 signalosome complex subunit 5 (Homo sapiens), Q92905 | Purified CSN, SCF-Nedd8-OG deneddylation | inhibition, % at 12.5 µM | hit rate 0.38% among 360,000;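 active means pattern-corrected inhibition above about 35%, with an unprinted fluorescence ratio check between 0.5 and 1.5, limit read from the data, passing the limit was not always enough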;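 further: 0% = enzyme with substrate and 100% = substrate without enzyme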
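Test system: purified human Csn5 enzyme expressed in HEK293T cells. Amount: 0.24 nM enzyme. Reagent: SCFSkp2-Nedd8OG substrate at 10 nM final. Schedule: 90 min incubation of compound, enzyme and substrate at room temperature. Detection: fluorescence polarization. Read-out: % inhibition of substrate cleavage by Csn5.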
TPT1 inh confirm: Candida albicans TPT1 inhibitors, confirmation, biochemical, fluorescence polarization, triplicate; shares compounds with TPT1 inh; recombinant caTPT1, RNase T1 coupled; inhibition, % at 5 µM; hit rate 74% among 2,400; AID 2149, 2009;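 active means inhibition above the primary screen limit, the mean inhibition of all tested compounds plus 3 SD, cut at about 25% in these data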
RNase T1 inh: RNase T1 inhibitors, counter-screen for TPT1 inhibitor project, biochemical, fluorescence polarization; shares compounds with TPT1 inh; RNase T1 cleavage, 1536-well; inhibition, % at 5 µM; hit rate 83% among 2,400;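 active means inhibition above the solvent-only control well mean plus 3 SD, limit set per screening run, cut at about 23% in these data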;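 further: plate controls were DMSO wells with enzyme for no effect and wells without RNase T1 for full effect; inhibitors block cleavage so intact labeled substrate keeps polarization high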
CSN deneddyl val: Csn5 deneddylation inhibitors, confirmation, biochemical, fluorescence polarization, single concentration, SCF-Nedd8OG substrate; hit rate 62% among 540; inhibition, % at 16.6 µM; Csn5 deneddylation of SCF-Nedd8OG, 90 min; shares compounds with CSN deneddyl inh; in the data active means inhibition above about 50%;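 further: 0% = DMSO with enzyme and 100% = no enzyme wells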
MMP-2 counter: MMP-2 protease inhibition counter-screen, confirmation, counter-screen for CSN deneddylation inhibitor project, biochemical, fluorescence, single concentration | inhibition, % at 16.6 µM | hit rate 33% among 540 | shares compounds with CSN deneddyl inh | recombinant MMP-2, FRET substrate fluorescence, 60 min;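 active means corrected plate-normalized z-score of 5 or more, or -5 or less, or inhibition of 15% or more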;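 further: plate controls were DMSO wells with enzyme for no effect and buffer wells lacking MMP-2 for full effect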
Target sequence (P08253 whole entry, looked up): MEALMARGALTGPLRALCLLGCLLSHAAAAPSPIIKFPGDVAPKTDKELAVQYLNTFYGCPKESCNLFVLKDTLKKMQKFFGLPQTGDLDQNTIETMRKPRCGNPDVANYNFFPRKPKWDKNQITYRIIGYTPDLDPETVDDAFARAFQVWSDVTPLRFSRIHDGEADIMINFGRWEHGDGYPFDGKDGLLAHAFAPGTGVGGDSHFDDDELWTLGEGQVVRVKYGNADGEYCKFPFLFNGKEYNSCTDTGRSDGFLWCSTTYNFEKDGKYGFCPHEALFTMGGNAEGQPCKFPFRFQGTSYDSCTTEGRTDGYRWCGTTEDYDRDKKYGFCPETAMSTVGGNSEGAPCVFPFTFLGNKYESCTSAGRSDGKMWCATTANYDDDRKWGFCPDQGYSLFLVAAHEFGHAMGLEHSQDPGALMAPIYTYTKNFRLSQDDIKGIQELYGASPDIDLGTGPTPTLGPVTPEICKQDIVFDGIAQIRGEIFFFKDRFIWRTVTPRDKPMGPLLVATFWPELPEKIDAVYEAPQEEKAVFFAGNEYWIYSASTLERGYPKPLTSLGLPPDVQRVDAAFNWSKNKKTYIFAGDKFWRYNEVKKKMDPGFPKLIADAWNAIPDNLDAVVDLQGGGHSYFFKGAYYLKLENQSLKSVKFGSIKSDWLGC
Thrombin cntr: counter-screen for CSN deneddylation inhibitors: bovine thrombin inhibition. hit rate 49% among 540. AID 720656. bovine thrombin cleavage of Ub4-pepOG, fluorescence polarization. shares compounds with CSN deneddyl inh. inhibition, % at 16.6 µM;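 active means inhibition at or above a set limit, with a fluorescence interference ratio between 0.5 and a set maximum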
Starred values were filed as active, the others as inactive; / = no result shown.

SMILES | HNF4A DNA FP | TPT1 inh | Rev-erbA mod | CSN deneddyl inh | TPT1 inh confirm | RNase T1 inh | CSN deneddyl val | MMP-2 counter | Thrombin cntr
Cc1cccc(N2C(=O)NC(=O)/C(=C\C=C\c3ccco3)C2=O)c1 | 5 | 25* | 3 | 50* | 30* | 48* | 84* | 8 | 9
CCN(CC)c1ccc(N=Cc2c(O)n(Cc3ccco3)c(=O)[nH]c2=O)cc1 | 102 | 45* | -1 | 62* | 64* | 69* | / | -14 | 25*
N#CCCn1cc(C(=O)Nc2ccccc2Br)c(-c2ccc([N+](=O)[O-])cc2)n1 | -3 | 1 | -1 | -5 | / | / | / | / | /
O=C1NC(=O)C(=Cc2ccc(N3CCOCC3)cc2)C(=O)N1 | 0 | -3 | -3 | -3 | / | / | / | / | /
N#Cc1c(/N=C/c2c(O)n(Cc3ccco3)c(=O)[nH]c2=O)sc2c1CCCC2 | -3 | 44* | 0 | 43* | 8 | 14 | 73* | 10 | -2
CC(C)(C)c1ccc(O)c(N=Cc2c(O)ccc3ccccc23)c1 | 76 | 135* | 10 | 57* | 138* | 131* | 67* | -19 | 61*
Cc1cc(C=C2C(=O)N(C)C(=S)N(C)C2=O)c(C)n1C1CCCCC1 | 20 | 24* | 2 | 49* | 28* | 39* | 113* | 1 | 3
CCN1C(=O)C(=Cc2ccc(N3CCOCC3)o2)C(=O)N(CC)C1=S | 48* | 112* | 10 | 106* | 146* | 137* | 62* | -24 | 69*
COC(=O)CCCC(NC(=S)N1CC2C[C@@H](C1)Cn1c2cccc1=O)C(=O)OC (stereo not given in full) | 1 | 2 | 2 | -2 | / | / | / | / | /
Cc1cc(N2CCOCC2)ccc1/C=C1\C(=O)NC(=O)N(c2ccccc2)C1=O | 5 | 5 | 0 | 5 | / | / | / | / | /
OC12Oc3ccccc3C=C1N1CCC2CC1 (stereo not given) | 2 | 4 | 0 | 9 | / | / | / | / | /
O=C1NC(=O)N(Cc2ccco2)C(=O)/C1=C/C=C/c1ccco1 | -31 | 35* | -22 | 46* | 39* | 54* | 48 | 26* | 20*
C1=C(CCNCc2ccccc2)CCCC1 | 2 | -3 | -3 | 5 | / | / | / | / | /
Cc1ccc(/C=C2\C(=O)NC(=S)N(c3cccc(F)c3)C2=O)o1 | 21 | 41* | -5 | 45* | 46* | 57* | 65* | 35* | 54*
C=CCN1C(=O)NC(=O)/C(=C/C=C/c2ccccc2)C1=O | 20 | / | -5 | 3 | / | / | / | / | /
O=c1[nH]c(=O)n(Cc2ccco2)c(O)c1/C=N/N1CCCCCC1 | 0 | 0 | 3 | 6 | / | / | / | / | /
O=C1NC(=O)N(c2cccc(F)c2)C(=O)/C1=C/c1ccc(N2CCOCC2)cc1 | 0 | 8 | 3 | 9 | / | / | / | / | /
O=C1NC(=O)N(Cc2ccccc2)C(=O)/C1=C\C=C\c1ccco1 | 18 | 60* | -7 | 81* | 46* | 63* | 61* | 2 | 27*
Cc1ccc(N2C(=O)NC(=O)/C(=C\C=C\c3ccco3)C2=O)cc1C | 1 | 38* | 0 | 69* | 51* | 70* | 68* | 6 | 12
C=CCN1C(=O)/C(=C/c2ccc(Br)s2)C(=O)NC1=S | -6 | 28* | -7 | 37* | 15 | 24* | 81* | 13 | 3

Assay outcomes deposited in PubChem by several laboratories.
